Test results published in ChEMBL document CHEMBL1154008, “Synthesis and in vitro activity of new tetrahydronaphtho[1,2-b]azepine derivatives against Trypanosoma cruzi and Leishmania chagasi parasites” (Bioorg Med Chem Lett, 2009).

What was measured:
[1] = Cytotoxicity against human THP1 cells after 72 hrs by MTT assay; assay type: cell-based; details: THP-1 cells
Procedure, shortened: (§1)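 Vero or transformed THP-1 cells exposed to a 3-fold compound dilution series, in triplicate, for 72 h at 37 °C. Toxicity read by MTT reduction. CC50/CC90 taken as the concentrations killing 50% or 90% of cells. Values are representative of one experiment out of three.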

[2] = Selectivity index, ratio of CC50 for african green monkey Vero cells to IC50 for Trypanosoma cruzi 320I04 intracellular amastigotes; assay type: functional
[3] = Selectivity index, ratio of CC50 for human THP1 cells to IC50 for Leishmania chagasi MHOM/BR/74/PP75 promastigotes; assay type: functional, THP-1
Procedure, shortened: (§2)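 SI calculated as Vero CC50 divided by T. cruzi IC50, or THP-1 CC50 divided by L. chagasi IC50. Both values come from 72 h exposures: parasites at 27 °C, mammalian cells at 37 °C with MTT read-out.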

[4] = Selectivity index, ratio of CC50 for african green monkey Vero cells to IC50 for Trypanosoma cruzi 320I04 epimastigotes; assay type: functional; procedure, shortened: as §2
Trypanosoma cruzi [5] = experiment: Antiparasitic activity against Trypanosoma cruzi 320I04 intracellular amastigotes infected in african green monkey Vero cells after 72 hrs; assay type: functional, organism-based; details: 320I04, Vero
[6] = Cytotoxicity against african green monkey Vero cells after 72 hrs by MTT assay; assay type: cell-based; details: chlorocebus sabaeus; procedure, shortened: as §1
Leishmania chagasi = experiment: Antiparasitic activity against Leishmania chagasi MHOM/BR/74/PP75 promastigotes infected in human THP1 cells after 72 hrs; details: MHOM/BR/74/PP75, THP-1, 72 h
Trypanosoma cruzi [7] = experiment: Antiparasitic activity against Trypanosoma cruzi 320I04 epimastigotes […] after 72 hrs; assay type: functional, organism-based
Procedure, shortened: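 Free parasite forms (T. cruzi 320I04 epimastigotes; L. chagasi MHOM/BR/74/PP75 promastigotes) exposed to compounds for 72 h at 27 °C. IC50/IC90 taken as the concentrations giving 50% or 90% growth inhibition. Values are representative of one experiment out of three.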

Row | Compound | IC50 (Trypanosoma cruzi [5]) | IC90 (Trypanosoma cruzi [5]) | IC50 (Leishmania chagasi) | IC90 (Leishmania chagasi) | IC50 (Trypanosoma cruzi [7]) | IC90 (Trypanosoma cruzi [7]) | CC50 at 72 h [1] | CC90 at 72 h [1] | Ratio CC50/IC50 [2] | Ratio CC50/IC50 [3] | Ratio CC50/IC50 [4] | CC50 at 72 h [6] | CC90 at 72 h [6]
1 | COc1cccc([C@@H]2C[C@H](O)Cc3ccc4ccccc4c3N2)c1 | 24.3 µM | > 30 µM | 17.9 µM | 58.7 µM | 14 µM | 48.5 µM | 195 µM | > 300 µM | 4 | 10.9 | 7 | 97.6 µM | > 200 µM
2 | O=[N+]([O-])c1ccccc1[C@@H]1C[C@@H]2Cc3ccc4ccccc4c3N1O2 | > 100 µM | > 100 µM | 40.9 µM | 209 µM | 1.4 µM | 29.3 µM | > 300 µM | > 300 µM | <0.4 | >7.3 | 28.7 | 40.2 µM | > 300 µM
3 | O[C@@H]1Cc2ccc3ccccc3c2N[C@H](c2ccccc2Cl)C1 | 10.6 µM | > 30 µM | 30.6 µM | 64.6 µM | 0.5 µM | 11 µM | 66.1 µM | > 300 µM | 9.1 | 2.2 | 193 | 96.5 µM | > 250 µM
4 | O[C@@H]1Cc2ccc3ccccc3c2N[C@H](c2ccc(Cl)cc2Cl)C1 | > 30 µM | > 30 µM | 11 µM | 28.2 µM | 1 µM | 19.4 µM | 79.4 µM | 92.7 µM | <1.5 | 7.2 | 45.4 | 45.4 µM | > 200 µM
5 | O[C@@H]1Cc2ccc3ccccc3c2N[C@H](c2cccc(Cl)c2)C1 | 23.4 µM | > 30 µM | 6 µM | 67.3 µM | 1.4 µM | 54.9 µM | 43.2 µM | 177 µM | 1.3 | 7.2 | 21.9 | 30.7 µM | > 200 µM
6 | c1ccc([C@@H]2C[C@@H]3Cc4ccc5ccccc5c4N2O3)cc1 | > 100 µM | > 100 µM | 21.2 µM | 175 µM | 11.5 µM | > 350 µM | > 350 µM | > 350 µM | <0.7 | >16.5 | 6.3 | 72.9 µM | > 350 µM
7 | Brc1ccc([C@@H]2C[C@@H]3Cc4ccc5ccccc5c4N2O3)cc1 | > 100 µM | > 100 µM | 73.4 µM | > 250 µM | 11.4 µM | 176 µM | > 250 µM | > 250 µM |  | >3.4 | 21.9 | > 250 µM | > 250 µM
8 | O[C@@H]1Cc2ccc3ccccc3c2N[C@H](c2ccc(Br)cc2)C1 | 9.9 µM | 29.7 µM | 18.5 µM | 37.1 µM | 10.2 µM | 15.9 µM | 79 µM | > 200 µM | 6.7 | 4.3 | 6.5 | 66.1 µM | > 200 µM
9 | CC1CS(=O)(=O)CCN1/N=C/c1ccc([N+](=O)[O-])o1 (stereo unspecified) [NIFURTIMOX] |  | 11 µM |  |  | 4.8 µM | 17 µM |  |  |  |  |  | 114 µM | > 300 µM

Continued by falling IC50 (Leishmania chagasi), values first:

Row | IC50 (Trypanosoma cruzi [5]) | IC90 (Trypanosoma cruzi [5]) | IC50 (Leishmania chagasi) | IC90 (Leishmania chagasi) | IC50 (Trypanosoma cruzi [7]) | IC90 (Trypanosoma cruzi [7]) | Compound | CC50 at 72 h [1] | CC90 at 72 h [1] | Ratio CC50/IC50 [2] | Ratio CC50/IC50 [3] | Ratio CC50/IC50 [4] | CC50 at 72 h [6] | CC90 at 72 h [6]
10 | 19.3 µM | > 30 µM | 46 µM | 67.1 µM | 5.7 µM | 35.1 µM | O[C@@H]1Cc2ccc3ccccc3c2N[C@H](c2ccccc2)C1 | 102 µM | > 300 µM | 5.6 | 2.2 | 18.9 | 108 µM | > 268 µM
11 | 33.4 µM | > 30 µM | 41.4 µM | 134 µM | 16.5 µM | 42.7 µM | Cc1cccc([C@@H]2C[C@H](O)Cc3ccc4ccccc4c3N2)c1 | 89.9 µM | 116 µM | 2.6 | 2.2 | 5.3 | 87.4 µM | > 250 µM
12 | 13.1 µM | > 100 µM | 32.7 µM | > 300 µM | 12.6 µM | 80.1 µM | Clc1cccc([C@@H]2C[C@@H]3Cc4ccc5ccccc5c4N2O3)c1 | > 300 µM | > 300 µM | >22.9 | >9.2 | >23.8 | > 300 µM | > 300 µM
13 | > 100 µM | > 100 µM | 25.9 µM | 52.9 µM | 3.2 µM | 24.8 µM | O[C@@H]1Cc2ccc3ccccc3c2N[C@H](c2ccc(Cl)cc2)C1 | 36.2 µM | 122 µM | <1 | 1.4 | 29.7 | 95 µM | > 250 µM
14 | 14.8 µM | > 30 µM | 21 µM | 120 µM | 1.1 µM | 11.6 µM | O[C@@H]1Cc2ccc3ccccc3c2N[C@H](c2ccc(F)cc2)C1 | 81.9 µM | > 250 µM | 6.8 | 3.9 | 91.4 | 100 µM | > 250 µM
15 | > 100 µM | > 100 µM | 18.3 µM | 55.7 µM | 10.7 µM | 19.4 µM | O[C@@H]1Cc2ccc3ccccc3c2N[C@H](c2cccc(Br)c2)C1 | 41.7 µM | > 250 µM | 0.5 | 2.3 | 4.6 | 49.5 µM | > 250 µM
16 |  |  | 0.01 µM | 0.03 µM |  |  | C[C@@H]1[C@H](O)[C@@H](C)/C=C/C=C/C=C/C=C/C=C/C=C/C=C/[C@H](O[C@@H]2O[C@H](C)[C@@H](O)[C@H](N)[C@@H]2O)C[C@@H]2O[C@](O)(C[C@@H](O)C[C@@H](O)[C@H](O)CC[C@@H](O)C[C@@H](O)CC(=O)O[C@H]1C)C[C@H](O)[C@H]2C(=O)O [AMPHOTERICIN B] | 0.17 µM | 0.18 µM |  | 17 |  |  | 
